Source: PubChem BioAssay (several laboratories)
NR2E3 ag-1 = NR2E3 agonists in two-hybrid cells, primary screen, cell-based, luminescence, CHO-S, Gal4-NCOR/VP16-NR2E3. Photoreceptor-specific nuclear receptor (Homo sapiens), Q9Y5X4. actives 0.35% (n = 360,000). luciferase. inhibition of corepressor binding, % at 3.98 µM. AID 602229, 2012;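 active = inhibition above the mean of all tested compounds plus 3 SD, cut at about 70% in these data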;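 also: 0% = DMSO with NR2E3 transfected cells and 100% = cells lacking NR2E3 construct; higher means lower luciferase signal from less NR2E3 corepressor binding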
Gli-Sufu antag = Gli-Sufu pathway antagonists, primary screen, luciferase luminescence, Sufu-KO-LIGHT cells, uHTS; Sufu-KO-LIGHT fibroblasts, Gli luciferase reporter luminescence; actives 0.74% (n = 340,000); inhibition, % at 5 µM;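 active = inhibition above about 55%, limit read from the data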;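 also: 0% = DMSO-treated cells and 100% = wells with medium but no cells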
697 NFkB inh = inhibitors of PMA/ionomycin-induced NF-kB reporter, 697 cells, primary screen, B-cell NF-kB inhibitor project, cell-based, luminescence, uHTS; AID 435022, 2010; inhibition, % at 4 µM; actives 0.33% (n = 330,000); 697 B-cell NF-kB luciferase reporter, 16 h; in the data active = inhibition above about 35%
NR2E3 ag-2 = inhibitors of NR2E3-RetCOR corepressor binding, primary screen, NR2E3 agonist project, biochemical, TR-FRET, GST-NR2E3, biotin-RetCOR. Photoreceptor-specific nuclear receptor (Homo sapiens), Q9Y5X4. 1536-well. inhibition of corepressor binding, % at 4.78 µM. actives 0.12% (n = 320,000). AID 2300, 2010;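 active = percent inhibition above the cutoff of mean plus 3 SD of all tested compounds, set per screening campaign, cut at about 20% in these data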;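 also: 0% = DMSO wells and 100% = biotin wells as full block of FRET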
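System: GST-tagged NR2E3 plus biotinylated RetCOR corepressor; Buffer or medium: pH 7.5 Tris-based buffer; Probe or stimulus: RetCOR corepressor, biotinylated, 7 nM; Doses: compound at 4.8 µM, single dose; Schedule: 5 h incubation at 4 °C; Technique: time-resolved FRET; Evaluation: percent inhibition of TR-FRET ratio; Replication: one well per compound, singlicate testing.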
GalR3 antagonist = GalR3 antagonists in HEK293 cells, primary screen, cell-based, fluorescence readout. HEK293 GalR3-CNG cAMP membrane potential fluorescence; galR3 body fused to GalR1 C-terminus. inhibition, % at 3 µM. actives 0.44% (n = 360,000). AID 651719, 2012;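 active = inhibition above the screen-wide average plus 3 SD, cut at about 13% in these data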;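 also: forskolin and galanin both at EC90 stimulate the cells; cAMP rise reported by CNG channel membrane potential dye signal; 0% = forskolin plus galanin with DMSO and 100% = forskolin alone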
Target sequence (O60755 1-299 limits assumed): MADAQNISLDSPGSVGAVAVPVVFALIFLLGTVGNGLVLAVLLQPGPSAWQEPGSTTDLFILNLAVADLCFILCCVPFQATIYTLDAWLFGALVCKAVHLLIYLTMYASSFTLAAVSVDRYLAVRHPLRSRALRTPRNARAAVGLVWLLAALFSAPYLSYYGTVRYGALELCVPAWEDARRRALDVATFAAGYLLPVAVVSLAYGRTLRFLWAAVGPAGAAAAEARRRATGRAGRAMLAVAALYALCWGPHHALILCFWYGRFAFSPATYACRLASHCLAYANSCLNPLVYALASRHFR
Jurkat NFkB inh = inhibitors of induced NF-kB luciferase reporter, primary screen, TCR NF-kB activation inhibitor project, cell-based, luminescence, uHTS; Jurkat, PMA/ionomycin-induced NF-kB luciferase reporter; inhibition, % at 4 µM; actives 0.53% (n = 330,000); AID 435003, 2010; in the data active = inhibition above about 50%
Gli antag conf = Gli-SUFU pathway antagonists, confirmation, single concentration, luciferase luminescence, Sufu-KO-LIGHT cells. inhibition, % at 5 µM. AID 602428, 2012. actives 40% (n = 2,500). Gli luciferase reporter. shares compounds with Gli-Sufu antag;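 active = mean inhibition at 5 µM reaching about 45%, limit read from the data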;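 also: plate controls were DMSO-treated cells for no effect and wells lacking cells for full effect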
Gli cytotox = cytotoxicity in Sufu-KO-LIGHT cells, confirmation, cytotoxicity control for Gli-SUFU antagonist project, cell-based, ATP luminescence, single concentration; cytotoxicity, % at 5 µM; AID 651994, 2013; actives 32% (n = 2,500); shares compounds with Gli-Sufu antag;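 active = mean cytotoxicity at 5 µM above about 25%, limit read from the data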;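 also: cells exposed to compound overnight for roughly 16 to 18 hours; plate controls were DMSO wells with cells for no effect and medium without cells for full effect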
Wnt3a cs = Wnt3a reporter signal inhibition, confirmation, counter-screen for Gli-SUFU antagonist project, Wnt-LIGHT cells, luminescence, single concentration; shares compounds with Gli-Sufu antag; Wnt3a-driven luciferase reporter; inhibition, % at 6.25 µM; actives 20% (n = 2,500); AID 651995, 2013;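 active = mean inhibition above about 25%, limit read from the data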
Numbers without * were called inactive; . = no result shown. A selection: hits, their analogues and other compounds. The true share with any hit is near 1.8%.

SMILES	NR2E3 ag-1	Gli-Sufu antag	697 NFkB inh	NR2E3 ag-2	GalR3 antagonist	Jurkat NFkB inh	Gli antag conf	Gli cytotox	Wnt3a cs
COc1cc(C(=O)Nc2cc(S(C)(=O)=O)ccc2Cl)ccc1OCC(=O)N1CCOCC1	19.2	2.0	9.3	3.5	2.6	5.8	.	.	.
C=CCNC(=S)N(C)[C@H]1C[C@H]2c3[nH]c4c(-c5ccccc5)cccc4c3CCN2C(=O)[C@H]1[C@H](C)O	.	.	.	.	-6.0	.	.	.	.
COc1ccccc1Cn1c(C)nc2ccccc21	-12.5	-13.2	3.9	2.7	2.3	6.7	.	.	.
CC[n+]1c(/C=C/N(C)c2ccccc2)oc2ccc(F)cc21	6.3	81.7*	-28.0	0.7	-8.7	17.4	84.0*	26.1*	70.1*
CC(CC(=O)N1CCN(c2cccc(Cl)c2)CC1)S(=O)(=O)c1ccc2c(c1)NC(=O)CO2 (stereo not drawn)	-14.8	58.7*	-49.7	-1.3	-6.8	16.4	51.0*	20.3	0.2
CCOC(=O)c1c(NC=O)sc2c1CCC2	15.6	69.7*	-18.2	-5.0	-3.2	6.7	11.9	-3.9	20.7
COc1ccc(-c2oc(=O)c3cc(OC)c(OC)cc3c2-c2ccc3c(c2)OCO3)cc1	-3.1	4.6	14.7	.	-1.9	-25.1	.	.	.
C/C(CC(=O)Nc1ccccn1)=N\NC(=O)C(=O)Nc1ccccc1C	-6.7	56.0*	14.2	1.4	-2.4	9.2	20.3	-0.9	3.2
CN(c1ccccc1)S(=O)(=O)c1cccc(C(=O)Nc2nccs2)c1	-8.8	-18.3	-4.6	0.6	-9.9	2.7	.	.	.
O=S(=O)(NCc1cn2ccccc2n1)c1cc(F)ccc1F	-10.8	61.7*	-0.7	2.4	-3.9	-13.2	25.6	7.8	-13.8
COc1cccc(-c2ccc(SCC(=O)c3ccccc3)nn2)c1	-28.4	55.3*	-12.0	-0.8	1.2	2.4	22.1	12.1	-70.5
COc1cc(CNCc2cc(OC)ccc2OC)cc(OC)c1	-22.9	57.2*	-12.3	0.2	-1.9	13.9	14.4	9.9	-1.6
c1ccc(-c2noc(-c3ccccc3-c3ccccc3)n2)cc1	-10.2	-6.8	-11.2	1.4	-2.0	-0.5	.	.	.
COc1ccc(NS(=O)(=O)c2ccc(N3CCCC3=O)cc2)cn1	-9.5	26.2	-8.7	2.2	6.7	11.6	.	.	.
Cc1cc(C)cc(C(=O)N(NC(=O)Nc2ccc(Cl)cc2)C(C)(C)C)c1	-4.1	59.9*	18.0	1.4	-4.0	4.7	21.8	9.7	-3.2
C/C(=N\NC(=O)C(=O)Nc1cccc(Cl)c1)c1ccncc1	-23.3	61.0*	-10.6	-2.0	4.9	13.1	59.5*	35.0*	13.2
CN1CCN(C(=O)c2ccc(N3CCCC3=O)cc2)CC1	-15.6	60.1*	-1.2	0.0	-5.7	-2.0	19.9	-3.1	-9.4
COCCn1c(C)cc(C(=O)CSc2ccc3ccccc3n2)c1C	-104.1	-2.6	-31.0	-1.6	-0.7	-34.6	.	.	.
